Test results: ChEMBL document CHEMBL3804769, “Antibacterial Diamines Targeting Bacterial Membranes” (J Med Chem, 2016)
Active and inactive are the calls of the source. The calls are words filed in the database; no cut-off is given here.

Experiments:
Pseudomonas aeruginosa [1] = assay: Antibacterial activity against Pseudomonas aeruginosa PAO1 ATCC 47085 at 0.5 times MIC99 after 24 hrs by checkerboard assay in presence of norfloxacin; assay type: functional
Procedure, shortened: (§1)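 Checkerboard assay: compound serially diluted along one axis of a 96-well plate and antibiotic along the other, in LB. Each well inoculated with 2 × 10⁴ CFU and incubated 24 h at 37 °C. ΣFIC = FIC A + FIC B, where each FIC is the combination MIC99 divided by the MIC99 of that drug alone.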

Staphylococcus aureus [2] = assay: Bactericidal activity against Staphylococcus aureus RN4220 ATCC 35556 in stationary-phase assessed as reduction in bacterial burden at 4 times MIC99 after 2 to 6 hrs by time-kill assay; assay type: functional, organism-based
Procedure, shortened: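 Overnight cultures washed and resuspended in PBS, then diluted 100-fold into LB (exponential-phase model) or into 1% PBS (stationary-phase model). Test agent added at 4× MIC99. Incubated at 37 °C with shaking at 200 rpm. CFU counted on LB agar at 0, 2, 4 and 6 h.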

Pseudomonas aeruginosa [3] = assay: Antibacterial activity against Pseudomonas aeruginosa PAO1 ATCC 47085 at 0.5 times MIC99 after 24 hrs by checkerboard assay in presence of ampicillin; assay type: functional; procedure, shortened: as §1
[4] = Selectivity index, ratio of CC50 for HEK293T/17 cells to MIC99 for methicillin-resistant Staphylococcus aureus clinical isolate
Staphylococcus aureus [5] = assay: Potentiation of kanamycin-induced antibacterial activity against Staphylococcus aureus RN4220 ATCC 35556 assessed as kanamycin MIC at 0.5 times MIC99 after 24 hrs by checkerboard assay (reference value: 16 ug/ml); assay type: functional; conditions: RN4220 ATCC 35556, 24 h; procedure, shortened: as §1
[6] = Hemolytic activity in human RBC after 1 hr; assay type: ADME, cell-based, Erythrocyte; conditions: red blood cells
Procedure, shortened: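 Human red blood cells, stored at 4 °C, added to serially diluted compound and incubated 1 h at 37 °C without shaking. Plates centrifuged and supernatant absorbance read at 540 nm. Triton X-100 as positive control. HC50 is the concentration lysing 50% of cells.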

Staphylococcus aureus [7] = assay: Bactericidal activity against Staphylococcus aureus RN4220 ATCC 35556 assessed as reduction in bacterial burden at 0.5 times MIC99 after 3 to 24 hrs by time kill assay in presence of 0.5 times MIC99 of kanamycin relative to control; assay type: functional
Procedure, shortened: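 Combination time-kill in LB at 1 × 10⁶ CFU/mL starting inoculum. Arms were compound or kanamycin alone at 1× and 0.5× MIC99, and the two combined at 0.5× MIC99 each. Incubated at 37 °C with shaking at 300 rpm. Viable counts taken by dilution and plating on LB agar at 0, 3, 6 and 24 h.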

Pseudomonas aeruginosa [8] = assay: Antibacterial activity against Pseudomonas aeruginosa PAO1 ATCC 47085 in exponential-phase assessed as cytoplasmic membrane depolarization at 1 to 4 times MIC99 by fluorescent probe DiSC3-5 based fluorophotometric analysis; assay type: functional, organism-based
Procedure, shortened: (§2)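 Log-phase cells (OD600 ~0.7) washed and resuspended to OD600 0.05 in 5 mM HEPES pH 7.2 with 5 mM glucose and 100 mM KCl. Loaded with 0.4 μM DiSC3-5 in the dark until fluorescence fell stably by about 90%. Compound added at 4× or 1× MIC99 and fluorescence recorded continuously at 25 °C (ex 622/em 670 nm). 2,4-Dinitrophenol as positive control. Three independent experiments.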

Staphylococcus aureus [9] = assay: Antibacterial activity against methicillin-resistant Staphylococcus aureus clinical isolate 30253CA SPA type 7 after 24 hrs by microbroth dilution method; assay type: functional
Procedure, shortened: (§3)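 MRSA isolates from ICU surfaces, stored at −80 °C and grown in Mueller-Hinton broth. Overnight cultures diluted and added to serially diluted compound at ~10⁵ CFU/mL, broth microdilution. Plates incubated 24 h at 37 °C, growth read as absorbance at 620 nm. MIC99 taken as the lowest concentration giving complete growth inhibition.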

Pseudomonas aeruginosa [10] = assay: Antibacterial activity against Pseudomonas aeruginosa PAO1 ATCC 47085 assessed as increase in outer membrane permeability at 1 to 4 times MIC99 by fluorescent probe 1-N-phenylnaphthylamine based fluorescence assay; assay type: functional, organism-based
Procedure, shortened: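 PAO1 cells harvested at OD600 ~0.5, washed, and resuspended in 5 mM HEPES pH 7.2 with 10 μM NPN (final) and 10 mM sodium azide (final). Held 30 min at room temperature in the dark. Compound added at 4× or 1× MIC99 and NPN fluorescence recorded continuously (ex 350/em 420 nm). Gentamicin at 4× MIC99 as positive control. Three independent experiments.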

Caenorhabditis elegans = assay: Toxicity in adult L4/juvenile L1 stages of Caenorhabditis elegans N2 assessed as effect on egg development at 64 ug/ml incubated for 96 hrs measured every 12 hrs; assay type: organism-based; conditions: in vivo
Procedure, shortened: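 C. elegans N2 maintained on NGM agar at 22 °C. Compound mixed into molten NGM agar at 64 μg/mL. L4 adults, L1 juveniles and synchronized eggs transferred onto test plates and kept 96 h at 22 °C. Checked every 12 h for death, development and egg production. Gentamicin and […] as controls.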

Staphylococcus aureus [11] = assay: Antibacterial activity against methicillin-resistant Staphylococcus aureus clinical isolate 10076B SPA type 2 after 24 hrs by microbroth dilution method; assay type: functional; procedure, shortened: as §3
Pseudomonas aeruginosa [12] = assay: Antibiofilm activity against Pseudomonas aeruginosa PAO1 ATCC 47085 at 64 ug/ml after 24 hrs by crystal violet staining-based spectrophotometry; assay type: functional, organism-based
Procedure, shortened: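 PAO1 grown 2 h in LB at 37 °C with shaking, then diluted 1:1000 in 10% LB-PBS to 3 × 10⁵ CFU/mL and mixed with serially diluted compound. Biofilms grown on peg lids 24 h at 37 °C, static. Pegs washed, stained with 0.1% crystal violet for 15 min, dye eluted in 95% ethanol and read at 600 nm. Control was 10% LB-PBS.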

[13] = Cytotoxicity against human A549 cells after 48 hrs by MTS conversion assay; assay type: cell-based
Procedure, shortened: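 HEK293T/17 and A549 cells maintained in DMEM with 10% FBS at 37 °C, 5% CO2. Seeded at 10⁴ cells per well; after 24 h, washed with PBS and exposed to serially diluted compound for 48 h. Viability read by MTS conversion. CC50 obtained by nonlinear regression.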

Staphylococcus aureus [14] = assay: Bactericidal activity against Staphylococcus aureus RN4220 ATCC 35556 assessed as reduction in bacterial burden at 4 times MIC99; assay type: functional
Staphylococcus aureus [15] = assay: Antibacterial activity against Staphylococcus aureus RN4220 ATCC 35556 at 0.5 times MIC99 after 24 hrs by checkerboard assay in presence of kanamycin; assay type: functional; procedure, shortened: as §1
Staphylococcus aureus [16] = assay: Antibacterial activity against Staphylococcus aureus RN4220 ATCC 35556 in exponential-phase assessed as cytoplasmic membrane depolarization at 1 to 4 times MIC99 by fluorescent probe DiSC3-5 based fluorophotometric analysis; assay type: functional, organism-based; procedure, shortened: as §2
Staphylococcus aureus [17] = assay: Antibacterial activity against Staphylococcus aureus RN4220 ATCC 35556 at 0.5 times MIC99 after 24 hrs by checkerboard assay in presence of ampicillin; assay type: functional; procedure, shortened: as §1
Pseudomonas aeruginosa [18] = assay: Antibacterial activity against Pseudomonas aeruginosa PAO1 ATCC 47085 incubated overnight by microbroth dilution method; assay type: functional
Procedure, shortened: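 Bacteria grown in LB medium. CLSI microbroth dilution in 96-well plates, overnight at 37 °C without shaking. MIC99 taken as the lowest concentration giving complete growth inhibition. Three independent determinations, reported as mean ± SD.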

Staphylococcus aureus [19] = assay: Antibacterial activity against methicillin-resistant Staphylococcus aureus clinical isolate 10082B SPA type 1 after 24 hrs by microbroth dilution method; assay type: functional; procedure, shortened: as §3

## Cl.Cl.S=C(NCCCNCCCCCNCCCNC(=S)NCC(c1ccccc1)c1ccccc1)NCC(c1ccccc1)c1ccccc1
Pseudomonas aeruginosa [1]
  fractional inhibitory concentration index (FICI): 0.75
Staphylococcus aureus [2]
  Activity: Active
Pseudomonas aeruginosa [3]
  fractional inhibitory concentration index (FICI): 2
[4]
  Selectivity Index: 32
Staphylococcus aureus [5]
  MIC99: 2 µg/mL
[6]
  HC50 at 1 h: 64 µg/mL
Staphylococcus aureus [7]
  Activity: >2 deltalog10CFU/ml
Pseudomonas aeruginosa [8]
  Activity: Active
Staphylococcus aureus [9]
  MIC99: 1 µg/mL
Pseudomonas aeruginosa [10]
  Activity: Active
Caenorhabditis elegans
  Activity: Non-toxic
Staphylococcus aureus [11]
  MIC99: 1 µg/mL
Pseudomonas aeruginosa [12]
  Activity: Active
[13]
  CC50 at 48 h: 64 µg/mL
Staphylococcus aureus [14]
  Activity: >2 deltalog10CFU/ml
Staphylococcus aureus [15]
  fractional inhibitory concentration index (FICI): 0.25
Staphylococcus aureus [16]
  Activity: Active
Staphylococcus aureus [17]
  fractional inhibitory concentration index (FICI): 0.75
Pseudomonas aeruginosa [18]
  MIC99: 8 µg/mL
Staphylococcus aureus [19]
  MIC99: 1 µg/mL
